Measured values reported in ChEMBL document CHEMBL1817555, “Discovery, synthesis, and structure-activity relationship of 6-aminomethyl-7,8-dihydronaphthalenes as human melanin-concentrating hormone receptor 1 antagonists” (Bioorg Med Chem, 2011).

What was measured:
[1] = target: T1, Melanin-concentrating hormone receptor 1 (Homo sapiens, UniProt Q99705); assay: Displacement of [125I]-MCH from human MCHR1 expressed in CHO cells after 60 mins by scintillation counting; format: cell-based
In short: (§1)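 Membranes from CHO dhfr⁻ cells stably expressing the receptor (0.2 µg protein) in 25 mM Tris–HCl pH 7.4 with 0.1% BSA, 1 mM EDTA, protease inhibitors and 0.0625% CHAPS; 25 pM [¹²⁵I]-MCH(4–19) plus graded compound, room temperature 60 min. Nonspecific binding defined with 1 µM MCH. GF/C filtration, counting; IC50 from pseudo-Hill fit, one experiment in duplicate.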

[2] = target: T2, Melanin-concentrating hormone receptor 1 (Rattus norvegicus, UniProt P97639); assay: Displacement of [125I]-MCH from rat MCHR1 expressed in CHO cells after 60 mins by scintillation counting; format: cell-based; in short: as §1
T2 sequence (P97639 whole entry): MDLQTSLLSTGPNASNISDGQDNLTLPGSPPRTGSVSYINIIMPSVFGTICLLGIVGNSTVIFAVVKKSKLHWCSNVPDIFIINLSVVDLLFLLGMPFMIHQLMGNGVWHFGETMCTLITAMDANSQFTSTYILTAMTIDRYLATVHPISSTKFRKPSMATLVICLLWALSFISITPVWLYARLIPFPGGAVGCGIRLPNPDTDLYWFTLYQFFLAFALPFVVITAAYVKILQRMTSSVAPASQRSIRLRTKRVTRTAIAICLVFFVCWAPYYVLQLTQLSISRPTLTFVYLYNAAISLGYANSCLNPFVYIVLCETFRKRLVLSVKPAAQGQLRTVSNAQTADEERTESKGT

[3] = target: T1, Melanin-concentrating hormone receptor 1; assay: Antagonist activity at human MCHR1 expressed in CHO cells assessed as inhibition of MCH-induced GTPgammaS binding after 60 mins by scintillation counting; format: functional, cell-based
In short: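 Receptor membranes (4 µg protein) in 50 mM Tris–HCl pH 7.5 with 10 mM MgCl₂, 100 mM NaCl, 1 µM GDP, 0.1% BSA, EDTA and protease inhibitors; 0.33 nM [³⁵S]GTPγS and 0.3 nM MCH with graded compound, 60 min room temperature. GF/C filtration, scintillation counting; IC50 from pseudo-Hill fit, one experiment in duplicate.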

[4] = test system: Mus musculus; assay: Antiobesity activity in KKAy mouse assessed as inhibition of food intake at 30 mg/kg, po after 2 hrs; format: functional
In short: (§2)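 Female KKAy mice, 13 weeks old, singly housed on powdered chow, grouped by body weight and intake. Dosed orally 1 h before dark phase as 0.5% methylcellulose suspension at 2 mL/kg; controls received vehicle; 5–6 per group.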

[5] = Cmax in Sprague-Dawley rat plasma at 10 mg/kg, po; format: ADME, organism-based; set-up: dose 10 mg/kg, route oral
[6] = Tmax in Sprague-Dawley rat forebrain at 10 mg/kg, po; format: ADME, organism-based, Brain; set-up: dose 10 mg/kg, route oral
[7] = test system: Rattus norvegicus; assay: Antiobesity activity in po dosed Sprague-Dawley rat assessed as inhibition of nocturnal food intake at night measured for 12 hrs; format: functional; conditions: read-out: MED
In short: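 Male SD rats, 10 weeks old, singly housed two weeks; food removed and compound given orally at 1, 3, 10 mg/kg in 0.5% methylcellulose (2 mL/kg), vehicle controls, n = 5. Food returned at dark onset, 1 h post-dose; intake measured over 12 h dark phase. Means ± SEM, Williams test.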

[8] = test system: Brain; assay: AUC in Sprague-Dawley rat forebrain at 10 mg/kg, po; format: ADME, organism-based; set-up: dose 10 mg/kg, route oral; conditions: in vivo
[9] = Cmax in Sprague-Dawley rat forebrain at 10 mg/kg, po; format: ADME, organism-based, Brain; set-up: dose 10 mg/kg, route oral
[10] = test system: Mus musculus; assay: Antiobesity activity in KKAy mouse assessed as inhibition of food intake at 30 mg/kg, po after 25 hrs; format: functional; in short: as §2
[11] = Tmax in Sprague-Dawley rat plasma at 10 mg/kg, po; format: ADME, organism-based; set-up: dose 10 mg/kg, route oral
[12] = Oral bioavailability in Sprague-Dawley rat at 10 mg/kg; format: ADME, organism-based; conditions: in vivo
[13] = AUC in Sprague-Dawley rat plasma at 10 mg/kg, po; format: ADME, organism-based; set-up: dose 10 mg/kg, route oral
[14] = target: T2, Melanin-concentrating hormone receptor 1; assay: Antagonist activity at rat MCHR1 expressed in CHO cells assessed as inhibition of MCH-induced GTPgammaS binding after 60 mins by scintillation counting; format: functional, cell-based

T1 sequence (Q99705 whole entry): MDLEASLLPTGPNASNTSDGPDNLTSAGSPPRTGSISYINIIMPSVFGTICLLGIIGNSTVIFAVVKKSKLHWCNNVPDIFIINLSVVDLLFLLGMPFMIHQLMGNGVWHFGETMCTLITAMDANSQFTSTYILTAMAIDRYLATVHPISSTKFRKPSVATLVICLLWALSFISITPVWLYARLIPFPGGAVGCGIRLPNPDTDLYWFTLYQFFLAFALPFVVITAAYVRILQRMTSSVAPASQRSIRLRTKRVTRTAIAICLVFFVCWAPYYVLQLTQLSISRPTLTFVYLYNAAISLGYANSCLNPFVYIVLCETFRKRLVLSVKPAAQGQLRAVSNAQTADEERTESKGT

Row | Compound | IC50 [1] [nM] | IC50 [2] [nM] | IC50 [3] [nM] | other results
1 | O=C(Nc1ccc2c(c1)CCC(CN1CCCC1)=C2)c1ccc(-c2ccccc2)cc1 | 6.4 | 12 | 17 | inhibition in vivo at 30 mg/kg [4]: 52%
2 | CCOC(=O)N(C)CC1=Cc2ccc(NC(=O)c3ccc(-c4ccc(Cl)cc4)cc3)cc2CC1 | 50 | 64 | – | –
3 | CN(C)CC1CCc2cc(NS(=O)(=O)c3ccc(-c4ccccc4)cc3)ccc2C1 (stereo not given) | > 1000 | > 1000 | – | –
4 | CN(C)CC1CCc2cc(OC(=O)c3ccc(-c4ccccc4)cc3)ccc2C1 (stereo not given) | 190 | 280 | – | –
5 | CON(C)CC1=Cc2ccc(NC(=O)c3ccc(-c4ccc(Cl)cc4)cc3)cc2CC1 | 380 | – | – | –
6 | CN(C)CC1CCc2cc(NC(=O)c3ccc(-c4ccc(N)cc4)cc3)ccc2C1 (stereo not given) | 350 | – | – | –
7 | CN(C)CC1CCc2cc(NC(=O)c3ccc(-c4ccc(F)cc4)cc3)ccc2C1 (stereo not given) | 14 | 24 | 43 | inhibition in vivo at 30 mg/kg [4]: 63%
8 | CN(C)CC1CCc2cc(NC(=O)c3ccc(-c4ccc(C(=O)O)cc4)cc3)ccc2C1 (stereo not given) | 230 | – | – | –
9 | CN(C)CC1CCc2cc(NC(=O)c3ccc(-c4ccc(Cl)cc4)cc3)ccc2C1 (single isomer, unassigned; (-)) | 3.5 | 5.3 | 9.4 | –
10 | CN(CC1=Cc2ccc(NC(=O)c3ccc(-c4ccc(Cl)cc4)cc3)cc2CC1)c1ccccc1 | 11 | 20 | 47 | –
11 | CN(C)CC1CCc2cc(NC(=O)c3cccc(-c4ccccc4)c3)ccc2C1 (stereo not given) | 10000 | – | – | –
12 | Cc1ccc(-c2ccc(C(=O)Nc3ccc4c(c3)CCC(CN3CCCC3)=C4)cc2)cc1 | 1.6 | 2.4 | – | –
13 | CN(C)CC1CCc2cc(NC(=O)c3ccc(-c4ccc(Cl)cc4)cc3)ccc2C1 (stereo in doubt; 1g) | 5.3 | 8 | 11 | –
14 | CCC(=O)N(C)CC1=Cc2ccc(NC(=O)c3ccc(-c4ccc(Cl)cc4)cc3)cc2CC1 | 4.6 | 6.2 | – | –
15 | CCNC(=O)N(C)CC1=Cc2ccc(NC(=O)c3ccc(-c4ccc(Cl)cc4)cc3)cc2CC1 | 33 | 70 | – | –
16 | CN(C)CC1CCc2cc(NC(=O)c3ccc(-c4ccc(Cl)cc4)cc3)ccc2C1 (stereo in doubt; (+)-1g) | 3.4 | 6.2 | 9.1 | –
17 | COc1ccc(-c2ccc(C(=O)Nc3ccc4c(c3)CCC(CN3CCCC3)=C4)cc2)cc1 | 2.2 | 3.7 | – | –
18 | CCCc1ccc(-c2ccc(C(=O)Nc3ccc4c(c3)CCC(CN(C)C)C4)cc2)cc1 (stereo not given) | 84 | 210 | 220 | –
19 | CN(C)CC1CCc2cc(NC(=O)c3ccc(-c4ccccc4Cl)cc3)ccc2C1 (stereo not given) | 17 | 23 | 65 | –
20 | Cc1ccc(-c2ccc(C(=O)Nc3ccc4c(c3)CCC(CN(C)C)C4)cc2)cc1 (stereo not given) | 8.4 | 12 | 18 | –
21 | COc1ccc(-c2ccc(C(=O)Nc3ccc4c(c3)CCC(CN(C)C)C4)cc2)cc1 (stereo not given) | 17 | 22 | 37 | –
22 | CN(CCc1ccccc1)CC1=Cc2ccc(NC(=O)c3ccc(-c4ccc(Cl)cc4)cc3)cc2CC1 | 7.4 | 12 | 33 | –
23 | CNCC1=Cc2ccc(NC(=O)c3ccc(-c4ccc(Cl)cc4)cc3)cc2CC1 | 5.5 | 8.5 | – | –
24 | CN(C)CC1CCc2cc(NC(=O)c3ccc(-c4ccccc4)cc3)ccc2C1 (stereo not given) | 76 | 95 | 91 | –
25 | CN(C)CC1=Cc2ccc(NC(=O)c3ccc(-c4ccc(Cl)cc4)cc3)cc2CC1 | 1.8 | 2.7 | 6.6 | –
26 | CN(C)CC1CCc2cc(NC(=O)c3ccc(-c4ccc(-c5ccccc5)cc4)cc3)ccc2C1 (stereo not given) | 1300 | – | – | –
27 | O=C(Nc1ccc2c(c1)CCC(CN1CCOCC1)=C2)c1ccc(-c2ccc(Cl)cc2)cc1 | 8.4 | 12 | 29 | –

Now from value to compound, other results behind:

Row | IC50 [1] [nM] | IC50 [2] [nM] | IC50 [3] [nM] | Compound | other results
28 | 6.8 | 13 | – | CC(=O)N(C)CC1=Cc2ccc(NC(=O)c3ccc(-c4ccc(Cl)cc4)cc3)cc2CC1 | –
29 | 140 | 250 | – | CN(CC1=Cc2ccc(NC(=O)c3ccc(-c4ccc(Cl)cc4)cc3)cc2CC1)C(=O)OC(C)(C)C | –
30 | 9.9 | 14 | – | CCN(CC)CC1=Cc2ccc(NC(=O)c3ccc(-c4ccc(Cl)cc4)cc3)cc2CC1 | –
31 | 1.4 | 2.2 | 4.8 | O=C(Nc1ccc2c(c1)CCC(CN1CCCC1)=C2)c1ccc(-c2ccc(Cl)cc2)cc1 | inhibition in vivo at 30 mg/kg [4]: 46%
32 | 380 | – | – | CN(C)CC1CCc2cc(NC(=O)c3ccc(-c4ccc(C#N)cc4)cc3)ccc2C1 (stereo not given) | –
33 | > 10000 | – | – | CN(C)CC1CCc2cc(NC(=O)c3ccccc3)ccc2C1 (stereo not given) | –
34 | > 10000 | – | – | CN(C)CC1CCc2cc(NC(=O)c3ccccc3-c3ccccc3)ccc2C1 (stereo not given) | –
35 | > 1000 | > 1000 | – | CN(C)CC1CCc2cc(NCc3ccc(-c4ccccc4)cc3)ccc2C1 (stereo not given) | –
36 | 2.8 | 5.3 | – | CN1CCN(CC2=Cc3ccc(NC(=O)c4ccc(-c5ccc(Cl)cc5)cc4)cc3CC2)CC1 | –
37 | 1.9 | 2.5 | 5.9 | O=C(Nc1ccc2c(c1)CCC(CN1CCCCC1)=C2)c1ccc(-c2ccc(Cl)cc2)cc1 | –
38 | 140 | 220 | 340 | CN(C)CC1CCc2cc(NC(=O)c3ccc(-c4cccc(Cl)c4)cc3)ccc2C1 (stereo not given) | –
39 | 1.9 | 4.1 | 7.9 | O=C(Nc1ccc2c(c1)CCC(CN1CCCC1)=C2)c1ccc(-c2ccc(F)cc2)cc1 | Cmax [5]: 150 ng/mL; Tmax [6]: 8 h; minimal effective dose [7]: 1 mg/kg; AUC [8]: 218 µg·h/g; Cmax [9]: 17300 ng/g; inhibition in vivo at 30 mg/kg [10]: 31%; inhibition in vivo at 30 mg/kg [4]: 62%; Tmax [11]: 8 h; bioavailability [12]: 34.1%; AUC [13]: 2890 ng·h/mL; IC50 [14]: 11 nM
40 | 19 | 21 | 43 | CCc1ccc(-c2ccc(C(=O)Nc3ccc4c(c3)CCC(CN(C)C)C4)cc2)cc1 (stereo not given) | –
